Results reported in ChEMBL document CHEMBL3600297, “N-Sulfonyl-aminobiaryls as Antitubulin Agents and Inhibitors of Signal Transducers and Activators of Transcription 3 (STAT3) Signaling” (J Med Chem, 2015).
The source made the active and inactive calls. No cut-off for these calls is given here.

Tests used:
ASPC1 = assay: Cytotoxicity against human AsPC1 cells assessed as growth inhibition after 48 hrs by sulforhodamine B assay; type: functional; details: ASPC1, 48 h
Procedure, shortened: (§1)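 Seeded at (3−5) × 10^3 cells/well. A time-zero plate was TCA-fixed after attachment. Next day, cells got vehicle (0.1% DMSO) or a rising concentration gradient for 48 h, then 10% TCA fixation, 0.4% SRB in 1% AcOH, A515 read. GI50 taken relative to the time-zero absorbance; at least three independent runs, mean ± SD.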

[1] = Cytotoxicity against human Hep3B cells assessed as growth inhibition after 48 hrs by sulforhodamine B assay; type: functional, Hep 3B2; procedure, shortened: as §1
A549 [2] = assay: Cytotoxicity against human A549 cells assessed as growth inhibition after 48 hrs by sulforhodamine B assay; type: functional; details: A549, 48 h; procedure, shortened: as §1
PC-3 = assay: Cytotoxicity against human PC3 cells assessed as growth inhibition after 48 hrs by sulforhodamine B assay; type: functional; details: PC-3, 48 h; procedure, shortened: as §1
A549 [3] = assay: Induction of microtubule destabilization in human A549 cells at 1 uM after 24 hrs by DAPI staining-based immunofluorescence confocal microscopic analysis; type: cell-based
Procedure, shortened: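 A549 seeded sparsely on chamber slides and treated 24 h; cold MeOH fixation (−20 °C, 15 min), blocked with 0.1% Triton X-100 in PBS 30 min at 37 °C. Monoclonal anti-β-tubulin 1 h at 37 °C, then FITC anti-mouse IgG, DAPI nuclear counterstain; confocal imaging.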

Tubulin (Sus scrofa) [4] = target: T1, Tubulin (Sus scrofa) (UniProt P02554+P02550); assay: Inhibition of porcine tubulin polymerization at 10 uM measured every min for 30 mins by spectrophotometric analysis; type: protein assay
Procedure, shortened: (§2)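 Cold porcine tubulin (>99% pure) in G-PEM buffer (80 mM PIPES, 2 mM MgCl2, 0.5 mM EGTA, 1 mM GTP, pH 6.9) with 15% glycerol, with or without compound. Kinetic turbidity at 340 nm, read each minute for 30 min at 37 °C. DMSO control.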

Tubulin = assay: Displacement of [3H]-colchicine from tubulin (unknown origin) preincubated with protein for 1 hr followed by [3H]-colchicine addition measured after 3 hrs by scintillation counting analysis; type: protein-complex assay, Homo sapiens
Tubulin (Sus scrofa) [5] = target: T1, Tubulin (Sus scrofa); assay: Inhibition of porcine tubulin polymerization measured every min for 30 mins by spectrophotometric analysis; type: protein assay; procedure, shortened: as §2
A549 [6] = assay: Effect on G2/M phase in human A549 cells after 24 hrs by propidium iodide staining-based flow cytometric analysis; type: functional, cell-based
Procedure, shortened: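 A549 given the indicated concentration for 24 h, fixed in 75% ethanol overnight at −20 °C, washed in cold PBS, 30 min in phosphate–citric acid buffer pH 7.8 at room temperature. Stained with propidium iodide buffer containing 0.1% Triton X-100 and RNase A; DNA content read on a FACScan.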

T1 sequence (P02550 whole entry, looked up): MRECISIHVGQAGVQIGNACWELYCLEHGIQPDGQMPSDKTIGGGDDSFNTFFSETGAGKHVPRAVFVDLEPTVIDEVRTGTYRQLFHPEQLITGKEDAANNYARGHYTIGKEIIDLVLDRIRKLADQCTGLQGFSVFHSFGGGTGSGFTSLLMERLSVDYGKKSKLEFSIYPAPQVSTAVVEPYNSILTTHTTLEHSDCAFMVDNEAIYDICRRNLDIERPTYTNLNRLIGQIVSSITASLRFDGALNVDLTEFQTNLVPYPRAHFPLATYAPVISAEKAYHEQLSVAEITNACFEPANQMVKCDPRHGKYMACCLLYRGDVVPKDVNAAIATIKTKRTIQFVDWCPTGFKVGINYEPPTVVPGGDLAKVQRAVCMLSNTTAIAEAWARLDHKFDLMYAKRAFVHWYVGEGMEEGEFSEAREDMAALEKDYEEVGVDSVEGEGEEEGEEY
T1 sequence (P02554 whole entry, looked up): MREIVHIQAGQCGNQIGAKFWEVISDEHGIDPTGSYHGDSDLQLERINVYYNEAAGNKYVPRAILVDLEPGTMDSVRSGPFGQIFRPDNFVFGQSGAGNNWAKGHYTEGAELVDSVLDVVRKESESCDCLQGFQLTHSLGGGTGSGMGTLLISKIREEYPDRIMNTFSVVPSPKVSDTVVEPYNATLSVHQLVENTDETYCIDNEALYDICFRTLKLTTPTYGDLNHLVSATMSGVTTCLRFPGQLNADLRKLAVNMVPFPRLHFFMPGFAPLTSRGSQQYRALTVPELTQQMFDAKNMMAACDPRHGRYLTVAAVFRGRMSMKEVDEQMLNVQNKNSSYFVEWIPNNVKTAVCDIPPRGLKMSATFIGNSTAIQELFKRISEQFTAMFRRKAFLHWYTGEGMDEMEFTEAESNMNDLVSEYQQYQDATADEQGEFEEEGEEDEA

**Q.** With `COc1ccc(S(=O)(=O)Nc2ccccc2-c2ccc(F)c(F)c2)cc1` as the molecule, how does the GI50 (ASPC1) read?
**A.** 280 nM

**Q.** What about the GI50 [1] of the same molecule?
**A.** 150 nM

**Q.** What about the GI50 (A549 [2]) of the same molecule?
**A.** 300 nM

**Q.** And the GI50 (PC-3)?
**A.** 190 nM

**Q.** Which Activity (A549 [3]) does the source give for `CC[C@]1(O)C[C@H]2CN(CCc3c([nH]c4ccccc34)[C@@](C(=O)OC)(c3cc4c(cc3OC)N(C=O)[C@H]3[C@@](O)(C(=O)OC)[C@H](OC(C)=O)[C@]5(CC)C=CCN6CC[C@]43[C@@H]65)C2)C1` here?
**A.** Active

**Q.** And the inhibition (Tubulin (Sus scrofa) [4])?
**A.** Active

**Q.** For `COc1ccc(S(=O)(=O)Nc2cccnc2Nc2ccc(O)cc2)cc1` [ABT-751], which GI50 (ASPC1) is on record?
**A.** 4110 nM

**Q.** And the GI50 [1]?
**A.** 840 nM

**Q.** And the GI50 (A549 [2])?
**A.** 5330 nM

**Q.** And the GI50 (PC-3)?
**A.** 620 nM

**Q.** For `COc1ccc(S(=O)(=O)N(CCCl)c2ccccc2-c2ccc(C#N)cc2)cc1`, which GI50 (ASPC1) is on record?
**A.** 4790 nM

**Q.** And the GI50 [1]?
**A.** 1550 nM

**Q.** What about the GI50 (A549 [2]) of the same molecule?
**A.** 1500 nM

**Q.** And the GI50 (PC-3)?
**A.** 6520 nM

**Q.** Which IC50 (Tubulin) does the source give for `COc1ccc(S(=O)(=O)Nc2ccccc2-c2ccc(C#N)c(F)c2)cc1` here?
**A.** 670 nM

**Q.** And the inhibition (Tubulin (Sus scrofa) [5])?
**A.** Dose-dependent effect

**Q.** For `Cc1ccc(S(=O)(=O)OCC(=O)Nc2ccc(C(=O)O)c(O)c2)cc1`, which Activity (A549 [6]) is on record?
**A.** inactive
